Laboratory results taken from ChEMBL document CHEMBL4371071, “Muscarinic agonist, (±)-quinuclidin-3-yl-(4-fluorophenethyl)(phenyl)carbamate: High affinity, but low subtype selectivity for human M1 - M5 muscarinic acetylcholine receptors” (Bioorg Med Chem Lett, 2019).

The compounds below were run against T1, Muscarinic acetylcholine receptor M2 (Homo sapiens, UniProt P08172) (assay: Displacement of [3H]NMS from human M2 AChR expressed in CHO cell membranes after 1 to 2 hrs by liquid scintillation spectrometry method). Settings: not given.
T1 sequence (P08172 whole entry): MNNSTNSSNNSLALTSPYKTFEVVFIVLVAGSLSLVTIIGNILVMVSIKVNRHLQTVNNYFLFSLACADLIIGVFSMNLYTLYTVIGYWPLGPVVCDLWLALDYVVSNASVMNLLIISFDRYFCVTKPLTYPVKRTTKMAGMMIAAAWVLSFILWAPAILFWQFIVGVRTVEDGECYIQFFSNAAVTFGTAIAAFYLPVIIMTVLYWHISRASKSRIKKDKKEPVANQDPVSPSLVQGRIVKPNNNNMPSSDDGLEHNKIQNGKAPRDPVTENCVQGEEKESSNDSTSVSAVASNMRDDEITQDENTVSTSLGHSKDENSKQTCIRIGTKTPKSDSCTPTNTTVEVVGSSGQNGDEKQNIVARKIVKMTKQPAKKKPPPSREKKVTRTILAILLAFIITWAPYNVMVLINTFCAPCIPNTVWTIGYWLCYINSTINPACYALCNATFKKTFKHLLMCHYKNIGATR
Method in brief: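 CHO membranes expressing the human subtype (20 µg protein/well) with 0.3 nM [3H]NMS and analog (1 nM–100 µM) in 50 mM Tris-HCl pH 7.4, 2 h at 25 °C. […] Filtered on GF/B, washed, counted by scintillation. IC50 taken from curves to give Ki; three independent experiments in duplicate.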

Row | Structure (SMILES) | Ki [nM]
1 | O=C(OCc1ccc(Cl)c(Cl)c1)N(c1ccccc1)C1CN2CCC1CC2 (configuration not stated) | 220
2 | O=C(OCCCc1ccc(Cl)c(Cl)c1)N(c1ccccc1)C1CN2CCC1CC2 (configuration not stated) | 300
3 | O=C(OCc1ccc2c(c1)OCO2)N(c1ccccc1)C1CN2CCC1CC2 (configuration not stated) | 30

These compounds were tested against T2, Muscarinic acetylcholine receptor M1 (Homo sapiens) (UniProt P11229). Settings: CHO, at 100 µM.
T2 sequence (whole entry): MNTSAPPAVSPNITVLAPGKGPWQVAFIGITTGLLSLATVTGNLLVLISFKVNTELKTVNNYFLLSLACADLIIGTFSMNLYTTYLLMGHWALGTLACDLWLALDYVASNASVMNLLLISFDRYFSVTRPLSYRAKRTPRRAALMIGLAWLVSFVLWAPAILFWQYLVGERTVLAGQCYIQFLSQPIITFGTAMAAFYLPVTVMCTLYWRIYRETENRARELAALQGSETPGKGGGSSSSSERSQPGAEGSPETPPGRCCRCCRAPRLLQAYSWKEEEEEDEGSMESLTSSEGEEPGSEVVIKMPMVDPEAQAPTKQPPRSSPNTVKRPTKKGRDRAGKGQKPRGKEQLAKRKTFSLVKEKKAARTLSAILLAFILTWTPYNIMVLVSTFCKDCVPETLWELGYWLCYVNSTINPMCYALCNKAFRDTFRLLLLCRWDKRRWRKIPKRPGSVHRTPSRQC

Row | Structure (SMILES) | Imax [%]
4 | O=C(OCc1ccc(Cl)c(Cl)c1)N(c1ccccc1)C1CN2CCC1CC2 (configuration not stated) | 100
5 | O=C(OCCCc1ccc(Cl)c(Cl)c1)N(c1ccccc1)C1CN2CCC1CC2 (configuration not stated) | 100
6 | O=C(OCc1ccc2c(c1)OCO2)N(c1ccccc1)C1CN2CCC1CC2 (configuration not stated) | 100

Each compound was assayed against T3, Muscarinic acetylcholine receptor M5 (Homo sapiens) (UniProt P08912) (assay: Displacement of [3H]NMS from human M5 AChR expressed in CHO cell membranes at 100 uM after 1 to 2 hrs by liquid scintillation spectrometry method relative to control). Settings: not given.
T3 sequence (whole entry): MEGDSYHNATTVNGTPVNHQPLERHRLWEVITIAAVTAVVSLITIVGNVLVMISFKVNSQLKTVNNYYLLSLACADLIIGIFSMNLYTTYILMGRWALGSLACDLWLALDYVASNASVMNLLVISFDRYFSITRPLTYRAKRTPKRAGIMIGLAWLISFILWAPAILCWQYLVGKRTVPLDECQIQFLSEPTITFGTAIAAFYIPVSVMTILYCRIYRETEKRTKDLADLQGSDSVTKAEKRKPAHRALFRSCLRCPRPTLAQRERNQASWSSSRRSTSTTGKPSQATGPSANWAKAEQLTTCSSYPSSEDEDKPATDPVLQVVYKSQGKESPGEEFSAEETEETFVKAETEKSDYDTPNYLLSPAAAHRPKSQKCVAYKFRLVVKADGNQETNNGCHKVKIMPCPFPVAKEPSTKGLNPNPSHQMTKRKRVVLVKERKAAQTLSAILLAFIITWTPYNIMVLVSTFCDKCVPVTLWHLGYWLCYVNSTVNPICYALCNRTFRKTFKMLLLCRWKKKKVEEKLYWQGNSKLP
Method in brief: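 CHO membranes expressing human M5 (10 µg protein/well) with 0.3 nM [3H]NMS and analog (1 nM–100 µM) in 50 mM Tris-HCl pH 7.4, 2 h at 25 °C. […] Filtered on GF/B, counted by scintillation. IC50 converted to Ki; three independent experiments in duplicate.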

Row | Structure (SMILES) | Imax [%]
7 | O=C(OCc1ccc(Cl)c(Cl)c1)N(c1ccccc1)C1CN2CCC1CC2 (configuration not stated) | 98.6
8 | O=C(OCCCc1ccc(Cl)c(Cl)c1)N(c1ccccc1)C1CN2CCC1CC2 (configuration not stated) | 99.4
9 | O=C(OCc1ccc2c(c1)OCO2)N(c1ccccc1)C1CN2CCC1CC2 (configuration not stated) | 99.7

The compounds below were run against T4, Muscarinic acetylcholine receptor M5 (Homo sapiens, UniProt P08912) (assay: Displacement of [3H]NMS from human M5 AChR expressed in CHO cell membranes after 1 to 2 hrs by liquid scintillation spectrometry method). Settings: not given.
T4 sequence (P08912 whole entry): T3 sequence (whole entry)
Method in brief: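 CHO membranes expressing human M5 (10 µg protein/well) with 0.3 nM [3H]NMS and analog (1 nM–100 µM) in 50 mM Tris-HCl pH 7.4, 2 h at 25 °C. Filtered on GF/B, counted by scintillation. IC50 converted to Ki; three independent experiments in duplicate.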

Row | Structure (SMILES) | Ki [nM]
10 | O=C(OCc1ccc(Cl)c(Cl)c1)N(c1ccccc1)C1CN2CCC1CC2 (configuration not stated) | 60
11 | O=C(OCCCc1ccc(Cl)c(Cl)c1)N(c1ccccc1)C1CN2CCC1CC2 (configuration not stated) | 130
12 | O=C(OCc1ccc2c(c1)OCO2)N(c1ccccc1)C1CN2CCC1CC2 (configuration not stated) | 40

Each compound was assayed against T5, Muscarinic acetylcholine receptor M2 (Homo sapiens) (UniProt P08172) (assay: Displacement of [3H]NMS from human M2 AChR expressed in CHO cell membranes at 100 uM after 1 to 2 hrs by liquid scintillation spectrometry method relative to control). Settings: not given.
T5 sequence (whole entry): T1 sequence (P08172 whole entry)
Method in brief: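 CHO membranes expressing the human subtype (20 µg protein/well) with 0.3 nM [3H]NMS and analog (1 nM–100 µM) in 50 mM Tris-HCl pH 7.4, 2 h at 25 °C. Filtered on GF/B, washed, counted by scintillation. IC50 taken from curves to give Ki; three independent experiments in duplicate.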

Row | Structure (SMILES) | Imax [%]
13 | O=C(OCc1ccc(Cl)c(Cl)c1)N(c1ccccc1)C1CN2CCC1CC2 (configuration not stated) | 97.5
14 | O=C(OCCCc1ccc(Cl)c(Cl)c1)N(c1ccccc1)C1CN2CCC1CC2 (configuration not stated) | 99.9
15 | O=C(OCc1ccc2c(c1)OCO2)N(c1ccccc1)C1CN2CCC1CC2 (configuration not stated) | 99.4

These compounds were tested against T6, Muscarinic acetylcholine receptor (Rattus norvegicus) (UniProt P08482+P08483+P08485+P08911+P10980). Settings: 10 uM.

Row | Structure (SMILES) | inhibition [%]
16 | CN1[C@@H]2C[C@H](OC(=O)[C@H](CO)c3ccccc3)C[C@H]1[C@@H]1O[C@@H]12 | 59

Organism: Homo sapiens
Test: Selectivity ratio of Ki for displacement of [3H]NMS from human M1 AChR expressed in CHO cell membranes to Ki for displacement of [3H]NMS from human M5 AChR expressed in CHO cell membranes
Settings: not given

Row | Structure (SMILES) | Ratio Ki
17 | O=C(OCc1ccc(Cl)c(Cl)c1)N(c1ccccc1)C1CN2CCC1CC2 (configuration not stated) | 0.9
18 | O=C(OCCCc1ccc(Cl)c(Cl)c1)N(c1ccccc1)C1CN2CCC1CC2 (configuration not stated) | 1.3
19 | O=C(OCc1ccc2c(c1)OCO2)N(c1ccccc1)C1CN2CCC1CC2 (configuration not stated) | 0.8

Organism: Homo sapiens
Test: Selectivity ratio of Ki for displacement of [3H]NMS from human M2 AChR expressed in CHO cell membranes to Ki for displacement of [3H]NMS from human M3 AChR expressed in CHO cell membranes
Settings: not given

Row | Structure (SMILES) | Ratio Ki
20 | O=C(OCc1ccc(Cl)c(Cl)c1)N(c1ccccc1)C1CN2CCC1CC2 (configuration not stated) | 3.3
21 | O=C(OCCCc1ccc(Cl)c(Cl)c1)N(c1ccccc1)C1CN2CCC1CC2 (configuration not stated) | 4.7
22 | O=C(OCc1ccc2c(c1)OCO2)N(c1ccccc1)C1CN2CCC1CC2 (configuration not stated) | 1.7

These compounds were tested against T7, Muscarinic acetylcholine receptor M3 (Homo sapiens, UniProt P20309) (assay: Displacement of [3H]NMS from human M3 AChR expressed in CHO cell membranes after 1 to 2 hrs by liquid scintillation spectrometry method). Settings: not given.
Format: cell-based
Target sequence in this assay (P20309 whole entry): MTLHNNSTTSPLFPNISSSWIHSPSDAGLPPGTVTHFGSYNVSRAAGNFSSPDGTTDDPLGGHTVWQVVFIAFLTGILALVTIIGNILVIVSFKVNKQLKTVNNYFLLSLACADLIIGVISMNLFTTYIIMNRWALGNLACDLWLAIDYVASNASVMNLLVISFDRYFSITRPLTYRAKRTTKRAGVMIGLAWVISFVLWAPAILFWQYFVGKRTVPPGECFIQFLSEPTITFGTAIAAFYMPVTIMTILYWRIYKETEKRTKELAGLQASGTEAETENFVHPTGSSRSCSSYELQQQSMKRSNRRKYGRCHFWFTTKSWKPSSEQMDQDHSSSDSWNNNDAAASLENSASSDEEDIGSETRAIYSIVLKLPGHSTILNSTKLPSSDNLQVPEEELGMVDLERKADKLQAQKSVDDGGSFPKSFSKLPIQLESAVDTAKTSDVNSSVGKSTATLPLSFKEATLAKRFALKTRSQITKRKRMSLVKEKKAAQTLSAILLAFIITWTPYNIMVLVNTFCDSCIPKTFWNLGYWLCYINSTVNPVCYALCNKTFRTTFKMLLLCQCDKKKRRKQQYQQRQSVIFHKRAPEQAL

Row | Structure (SMILES) | Ki [nM]
23 | O=C(OCc1ccc(Cl)c(Cl)c1)N(c1ccccc1)C1CN2CCC1CC2 (configuration not stated) | 70
24 | O=C(OCCCc1ccc(Cl)c(Cl)c1)N(c1ccccc1)C1CN2CCC1CC2 (configuration not stated) | 60
25 | O=C(OCc1ccc2c(c1)OCO2)N(c1ccccc1)C1CN2CCC1CC2 (configuration not stated) | 19

These compounds were tested against T8, Muscarinic acetylcholine receptor M1 (Homo sapiens, UniProt P11229) (assay: Displacement of [3H]NMS from human M1 AChR expressed in CHO cell membranes after 1 to 2 hrs by liquid scintillation spectrometry method). Settings: not given.
T8 sequence (P11229 whole entry): T2 sequence (whole entry)
Format: cell-based

Row | Structure (SMILES) | Ki [nM]
26 | O=C(OCc1ccc(Cl)c(Cl)c1)N(c1ccccc1)C1CN2CCC1CC2 (configuration not stated) | 60
27 | O=C(OCCCc1ccc(Cl)c(Cl)c1)N(c1ccccc1)C1CN2CCC1CC2 (configuration not stated) | 170
28 | O=C(OCc1ccc2c(c1)OCO2)N(c1ccccc1)C1CN2CCC1CC2 (configuration not stated) | 30

These compounds were tested against T6, Muscarinic acetylcholine receptor (Rattus norvegicus). Settings: 1 uM.

Row | Structure (SMILES) | inhibition [%]
29 | CN1[C@@H]2C[C@H](OC(=O)[C@H](CO)c3ccccc3)C[C@H]1[C@@H]1O[C@@H]12 | 51

Each compound was assayed against T7, Muscarinic acetylcholine receptor M3. Settings: CHO, at 100 µM.
Target sequence in this assay (P20309 whole entry, looked up): as the sequence (P20309 whole entry) above

Row | Structure (SMILES) | Imax [%]
30 | O=C(OCc1ccc(Cl)c(Cl)c1)N(c1ccccc1)C1CN2CCC1CC2 (configuration not stated) | 95.8
31 | O=C(OCCCc1ccc(Cl)c(Cl)c1)N(c1ccccc1)C1CN2CCC1CC2 (configuration not stated) | 100
32 | O=C(OCc1ccc2c(c1)OCO2)N(c1ccccc1)C1CN2CCC1CC2 (configuration not stated) | 99.9
